Measured values pooled from the literature.
Protocols differ between the studies behind these lines.
Target: Rho-associated protein kinase 2 (ROCK2, Homo sapiens, UniProt O75116)

C[C@H]1CC[C@H](n2c3cnccc3c3cnc(Nc4ccc5c(n4)CCN(C(=O)CO)C5)nc32)CC1  remaining signal (cell-free assay; 1 µM): 95%
C#Cc1cc(-c2cc(Nc3nc(N[C@@H](C)c4ccc(F)cn4)ncc3Cl)n[nH]2)ccc1C=O  inhibition (enzyme activity, inhibitor; 0.2 µM): 5.91%
N#Cc1ccc(NC(=O)Nc2ccccc2)cc1  remaining binding (cell-free assay, competition with immobilised ligand; 25 µM): 63%
Cc1cc(O)c(-c2ccc([C@@H](C)CN(C)C)cc2)c2c1[nH]c(=O)c1sccc12  inhibition (enzyme activity, inhibitor; 0.1 µM): 14.6%
C=CC(=O)N1CCC[C@@H](n2nc(-c3ccc(Oc4ccccc4)cc3)c3c(N)ncnc32)C1  inhibition (enzyme activity, inhibitor; 1 µM): 0%
CN1CCN(C(=O)c2ccc(NC(=O)Nc3ccc(N(C)c4ccnc(Nc5ccc(CS(C)(=O)=O)cc5)n4)cc3)cc2)CC1  remaining binding (binding; 1 µM): 1.5%
CCCCC(=O)Nc1ccc(-c2ccc3ncn(CCC)c(=O)c3c2)cn1  remaining binding (binding, competition with immobilised ligand; 0.5 µM): 100%
CC#CC(=O)N1CCC[C@H]1c1nc(-c2ccc(C(=O)Nc3ccccn3)cc2)c2c(N)nccn12  inhibition (enzyme activity, inhibitor; 1 µM): 29%
C#Cc1cnc(Nc2ccnc(CO)c2)nc1Nc1ccccc1S(C)(=O)=NC#N (stereo not drawn)  remaining signal (cell-free assay; 1 µM): 49%
